Assay results taken from PubChem BioAssay.
Values without a mark were called inactive. Results filed as inconclusive are left out. The source made the active and inactive calls.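 How the source made its calls, unless noted: active means RAM network inhibition above 8.4% in each of two replicates, 3 SD over the compound average; inconclusive means above 8.4% inhibition in only one replicate; inactive means 8.4% inhibition or less in each replicate.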

Assays:
[1] = S. cerevisiae growth inhibition in permissive medium (OD615), pilot counter-assay for S. cerevisiae lifespan shortening project, permissive growth control (AID 705;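 active means growth inhibition above 25% in both replicates, a cutoff set 3 SD above the mean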); conditions: OD615, 24 h, at 10 µM, hits give high values
Method in brief: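 System – S. cerevisiae with engineered DeaD lifespan system · Buffer or medium – SC raffinose/galactose permissive medium · Schedule – cells pre-grown 4 h, then 24 h compound exposure, 30 °C humidified · Technique – culture turbidity as optical density at 615 nm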

[2] = S. cerevisiae growth inhibition in restrictive medium, OD615, pilot screen, restrictive growth control, yeast lifespan reduction project (AID 706;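 active means growth inhibition above a set limit, 3 SD over mean compound inhibition, in both replicates, cut at about 43% in these data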;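 further: modified DeaD lifespan yeast strain shifted to restrictive glucose medium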); conditions: OD615, 48 h, at 10 µM, hits give high values
Method in brief: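 Material: engineered S. cerevisiae DeaD strain / Medium: glucose-based CSMM-D restrictive medium / Compound: single dose of 10 µM compound final, 0.25% DMSO / Timing: 4 h pre-incubation, 48 h exposure at 30 °C / Technique: OD615 absorbance reading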

[3] = doxorubicin toxicity protection in MRP-1 cells – H69AR cells, CellTiter-Glo, duplicate, MRP-1 activator project, pilot screen (AID 807;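 active means viability increase at or above a cutoff of the median across tested compounds plus 3 SD, cut at about 8.5% in these data, passing the limit was not always enough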;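 further: compound pretreatment 18-22 h then 72 h combined with doxorubicin; 0% = doxorubicin alone and 100% = vehicle without doxorubicin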); conditions: H69AR viability with doxorubicin, CellTiter-Glo luminescence; at 10 µM; hits give high values
[4] = viability of HCT116 without oncogenic beta-catenin – human colon tumor cells, pilot screen (AID 823;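 active means cell viability at or below a set limit in both duplicate runs, the limit being the all-compound median minus 4 SD, cut at about 23% in these data, passing the limit was not always enough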;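 further: 0% = wells killed by 20 µM Hyamine and 100% = untreated DMSO cell wells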); conditions: HCT116 beta-catenin knockout viability, CellTiter-Glo, 60 h; at 10 µM; hits give low values
[5] = viability of PTEN-null HCT116 cells – cell-based, HCT116 clonal line, CellTiter-Glo, pilot screen (AID 824;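 active means viability at or below 27.92% in each of two runs, the all-compound median minus 4 SD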;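 further: 0% = 20 µM Hyamine control and 100% = vehicle cell control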); conditions: HCT116 PTEN-deleted viability, 60 h, at 10 µM, hits give low values
[6] = RAM pathway blockade in budding yeast – dse1pr::URA3 reporter, 5-FOA selection, pilot screen (AID 869;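 active means inhibition over a set limit, the all-compound mean plus 3 SD, in both replicate runs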;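 further: 0% = DMSO wells with no growth and 100% = 10 µM 1-NA-PP1 with full growth; RAM network block rescues cells from 5-FOA so hits raise OD615 growth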); conditions: S. cerevisiae dse1pr::URA3 5-FOA growth, OD615, 2 d; at 10 µM; hits give high values; strain carries analog-sensitive mutant Cbk1 kinase
[7] = RAM signaling pathway blockade in yeast – S. cerevisiae, Pdr1DBD-CYC8 efflux-inhibited sensitized strain, primary screen (AID 1298);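 further: 0% = DMSO untreated cells without growth and 100% = 10 µM 1-NA-PP1 full growth; higher means more yeast growth rescued from 5-FOA killing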; conditions: S. cerevisiae cbk1-as DSE1-URA3 strain, 5-FOA growth OD615, 2 d; at 50 µM; hits give high values

| SMILES | growth inhibition [1] | growth inhibition [2] | viability increase [3] | viability [4] | viability [5] | inhibition [6] | RAM network inhibition [7] |
| --- | --- | --- | --- | --- | --- | --- | --- |
| CN(CCCC(=O)Nc1nccs1)S(=O)(=O)c1ccc(Cl)cc1 | -0.375% | 0.355% | -1.24% | 110% | 97.7% | 1.51% | 0.41% |
| COC(=O)c1ccc(NS(=O)(=O)c2ccc3c(c2)oc(=O)n3C)cc1 | -4.12% | -3.33% | 1.49% | 103% | 96.4% | 0.69% | 7.21% |
| Fc1ccc(Nc2nc(N3CCOCC3)c3ccccc3n2)cc1 | -3.31% | -13.7% | -3.18% | 93.5% | 93.4% | 0.45% | 2.64% |
| CC1CCC(NC(=O)c2cc3c(=O)n(C)c4ccccc4c3n2C)CC1 (configuration not stated) | -12.8% | -9.28% | -4.41% | 76.8% | 66% | 2.25% | 4.58% |
| N=c1n(-c2ccccc2)c(O)cc(=O)n1-c1ccccc1 | -1.26% | 1.77% | 0.05% | 98.1% | 99.5% | 0.73% | 6.52% |
| Cn1c(Cn2c(=O)sc3ccccc32)nnc1SCC(=O)Nc1ccccc1F | -5.34% | -10% | -1.11% | 104% | 99.4% | 1.62% | 9.24% |
| CCOc1ccc(OCC)c(S(=O)(=O)NCc2ccc3c(c2)OCO3)c1 | -9.29% | -2.62% | -2.97% | 95.1% | 96.5% | 1.52% | 5.31% |
| Cc1cc(=O)oc2cc3c(cc12)OCCN3 | 5.96% | 2.04% | -1.47% | 93% | 97.6% | 2.65% | 3.78% |
| CCSc1nc2c(c(=O)n1-c1ccc(F)cc1)SCC2 | -7.3% | -6.39% | -2.75% | 89.2% | 94.2% | 1.18% | -0.35% |
| CCOC(=O)c1ccc(N=c2sc(C(=O)OC)cc(=O)n2CCCN2CCOCC2)cc1 | -4.99% | -3.88% | -8.16% | 57.4% | 52.6% | 2.12% | 2.6% |
| CN(Cc1ccco1)C(=O)C(Cc1ccccc1)NS(=O)(=O)c1ccc2c(c1)CCC(=O)N2 (configuration not stated) | -11.9% | -12.3% | -4.4% | 94.9% | 84.4% | 2.2% | 3.45% |
| CC(=O)N1CCc2c(sc(NC(=O)C3CC3)c2-c2nc3ccccc3s2)C1 | 0.95% | -2.89% | -3.03% | 65.4% | 63.4% | 1.99% | 4.93% |
| CCN(CC)CCNC(=O)Cn1cnc2sc(C)c(S(=O)(=O)N3CCOCC3)c2c1=O | 6.37% | 4.68% | -1.11% | 99% | 99.3% | 0.39% | 6.22% |
| CC1(C)NC(=O)N(CC(O)COc2ccc(N3C(=O)c4ccccc4C3=O)cc2)C1=O (configuration not stated) | -3.45% | -3.49% | -1.32% | 102% | 96.5% | 1.87% | 0.17% |
| Cn1c(NC(=O)c2ccc(Cl)cc2Cl)cc(=O)n(C)c1=O | -4.17% | 0.265% | -2.37% | 98.7% | 90.8% | 0.95% | -0.2% |
| COCCCNc1oc(-c2ccccc2F)nc1C#N | -13.2% | -15.9% | 2.02% | 105% | 97.2% | -0.74% | 0.89% |
| Cc1ccc(S(=O)(=O)N2CCN(C(=O)CN3CCCC3)C2)cc1 | -15.1% | -11.2% | -0.87% | 92.4% | 100% | 1.62% | 8.99% |
| O=C1c2cccnc2C(=O)N1Cc1cccs1 | -1.61% | -4.64% | -0.5% | 98.5% | 102% | 1.4% | 0.21% |

| SMILES | growth inhibition [1] | growth inhibition [2] | viability increase [3] | viability [4] | viability [5] | inhibition [6] | RAM network inhibition [7] |
| --- | --- | --- | --- | --- | --- | --- | --- |
| Cc1ccc(N(CC(=O)NC2CCC(C)CC2)S(=O)(=O)c2cccnc2)cc1 (configuration not stated) | 4.48% | 8.91% | 0.07% | 98.3% | 98.1% | 1.15% | -1.86% |
| O=C(Nc1nc2ccccc2n1CCN1CCCC1)c1ccc(Cl)cc1 | -9.21% | -13.3% | -7.07% | 59.9% | 65.7% | -0.07% | 4.6% |
| Cc1nc(SCC(=O)Nc2cccc(Cl)c2)n[nH]1 | -4.9% | -4.81% | -1.48% | 97% | 97.7% | 0.56% | -0.63% |
| O=C(c1cccc(C(=O)N2CCN(c3ccccc3F)CC2)c1)N1CCN(c2ccccc2F)CC1 | -6.5% | -6.43% | -2.61% | 56.8% | 54.9% | 3.28% | 4.24% |
| CCc1cccc(C)c1NC(=O)C1CCCO1 (configuration not stated) | -5.15% | -1.12% | -3.29% | 87.3% | 88.1% | 0.695% | 3.57% |
| COc1ccccc1-c1nc2n(n1)C(c1ccccc1Cl)C(C(N)=O)=C(C)N2 (configuration not stated) | -11.6% | -6.96% | -6.22% | 91% | 85.9% | -0.085% | -1.52% |
| O=C1CCCc2c1[nH]c1c(Br)cccc21 | 5.96% | -1.3% | 0.96% | 108% | 105% | 0.425% | 3.4% |
| Cc1ccccc1CSc1nnc(Cn2c(=O)sc3ccccc32)n1C | -9.17% | 11.4% | 1.46% | 95.6% | 98.5% | 1.81% | 6.66% |
| Cc1cccn2cc(CCNC(=O)c3ccc(Br)o3)nc12 | -8.18% | -5.67% | -1.61% | 99% | 94.3% | 1.12% | 1.91% |
| Cc1ccc2c(c1)NC(=O)C(CC(=O)O)O2 (configuration not stated) | 2.33% | 0.555% | -0.27% | 103% | 99.7% | 1.48% | 4.69% |
| O=C(O)CC1Sc2ccccc2NC1=O (configuration not stated) | -7.26% | 0.575% | -1.79% | 90.2% | 96% | 1.49% | 4.47% |
| Cc1onc(-c2ccccc2)c1C(=O)Nc1cccc(C#N)c1 | -20.3% | -6.79% | -2.52% | 96.5% | 88.5% | 2.92% | 4.56% |
| CCCNC(=O)c1noc2c1CCc1ccccc1-2 | -1.21% | 5.41% | -1.54% | 98.3% | 104% | 0.305% | -1.13% |
| CCc1nnc(NC(=O)CSc2nccn2-c2cccc(C)c2)s1 | -8.43% | 11.6% | 0.02% | 109% | 98.1% | 0.64% | 5.11% |
| Cc1ccc2c(c1)C(c1ccccc1)N(C(=O)C(C)C)CC(=O)N2 (configuration not stated) | -14.9% | -15.6% | -1.2% | 102% | 92.1% | 1.64% | 4.21% |
| COCCNC(=O)CS(=O)Cc1nc(-c2ccc(OC)cc2)oc1C (configuration not stated) | -9.42% | -4.61% | 0.42% | 103% | 95.2% | 1.11% | 0.85% |
| CC(=O)Oc1ccc(N2C(=O)C3C(C2=O)C2(C)C=CC3(C)O2)cc1 (configuration not stated) | 95.1% (active) | 100% (active) | -1.26% | 99% | 98.4% | 2.16% | 0.09% |
| Cc1csc2nc(CNS(=O)(=O)c3ccc4c(c3)OCCO4)cn12 | 4.07% | -5.18% | -1.85% | 91.9% | 85.7% | 3.93% | 2.03% |
